Results pooled from the literature.
Target: Estrogen receptor (ESR1, Homo sapiens, UniProt P03372)
Residues used in one study (P03372 1-595): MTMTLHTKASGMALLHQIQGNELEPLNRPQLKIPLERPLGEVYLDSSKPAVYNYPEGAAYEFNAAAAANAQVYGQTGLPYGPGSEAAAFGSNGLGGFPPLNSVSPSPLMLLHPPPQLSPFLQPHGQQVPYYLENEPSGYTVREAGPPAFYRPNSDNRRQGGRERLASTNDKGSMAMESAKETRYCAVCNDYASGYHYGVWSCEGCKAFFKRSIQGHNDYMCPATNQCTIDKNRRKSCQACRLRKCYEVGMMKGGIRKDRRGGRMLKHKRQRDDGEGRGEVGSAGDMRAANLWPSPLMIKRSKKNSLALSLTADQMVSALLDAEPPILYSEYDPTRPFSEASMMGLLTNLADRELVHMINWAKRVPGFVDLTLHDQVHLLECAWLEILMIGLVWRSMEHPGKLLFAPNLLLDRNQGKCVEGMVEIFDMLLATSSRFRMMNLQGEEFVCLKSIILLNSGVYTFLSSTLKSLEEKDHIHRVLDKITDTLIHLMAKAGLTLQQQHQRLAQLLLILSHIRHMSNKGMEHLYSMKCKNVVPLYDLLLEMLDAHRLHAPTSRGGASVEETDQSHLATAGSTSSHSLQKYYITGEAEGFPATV

Clc1ccc(-c2cc(Cl)ccc2Cl)cc1 has an Emax of under 20% (reporter gene, agonist, luciferase).
For COc1ccc(S(=O)(=O)N2CCCCC2)cc1C, the inhibition was under 30% (ligand displacement, radioligand; 10 µM).
With CC(C)N1CCC[C@H]1CNC(=O)c1cn(C2CCCC2)c(=O)c2c1c1ccccc1n2C the inhibition was 15% (ligand displacement, radioligand; 10 µM).
Clc1cccc(-c2cccc(Cl)c2)c1 has an Emax of under 20% (reporter gene, agonist, luciferase).
For C[C@H](C(=O)N[C@H]1COc2ccccc2[C@@H]1S(C)(=O)=O)c1ccc(F)cc1, the inhibition was 7% (cell-free assay; 10 µM).
The inhibition of COCc1c(-c2cc3cc(C)cc(OC)c3s2)c2c(N)ncnn2c1CN1CCNC(=O)C1 is reported as 6% (ligand displacement, radioligand; 10 µM).
For O=C(Nc1cccnn1)N1CCN([C@@H]2CCOc3cc(C(F)(F)F)ccc32)CC1, the inhibition was 0% (cell-free assay; 20 µM).
c1ccc(C(NCCNC(c2ccccc2)c2ccccc2)c2ccccc2)cc1 gave an inhibition of 63% (cell-free assay; 10 µM).
